Bioassay records deposited in PubChem BioAssay by several laboratories.
Rows were chosen to be rich in hits. Some 1.4% of all compounds tested hit in one or more screens of this group.
TPT1 inh = blocks Candida albicans tRNA 2'-phosphotransferase; AID 1962; 0.81% of 300,000 active; inhibition, % at 5 µM; recombinant caTPT1, FP RNA substrate dephosphorylation;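 active means inhibition above the mean of all tested compounds plus 3 SD, set per screening campaign, cut at about 24% in these data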;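 further: plate controls were DMSO alone for no effect and ferristatin control at 100 nM for full effect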
IDE cell inh = inhibits human insulin-degrading enzyme in HEK cells | P14735 | inhibition, % at 5.59 µM | 0.41% of 320,000 active | FAbetaB cleavage, fluorescence polarization;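 active means percent inhibition above the average of all tested compounds plus 3 SD, set per screening campaign, cut at about 16% in these data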;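 further: IDE supplied by intact live HEK cells; FP after avidin binding of uncleaved biotin substrate so inhibition keeps polarization high; 0% = DMSO wells and 100% = 60 µM reference IDE inhibitor Ii1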
CSN inh = blocks human CSN-mediated cullin deneddylation; Purified CSN, SCF-Nedd8-OG deneddylation, fluorescence polarization; inhibition, % at 12.5 µM; 0.38% of 360,000 active;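 active means pattern-corrected inhibition above about 35%, with an unprinted fluorescence ratio check between 0.5 and 1.5, limit read from the data, passing the limit was not always enough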;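 further: 0% = enzyme with substrate and 100% = substrate without enzyme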
Target sequence (Q92905 whole entry, looked up, one chain of several): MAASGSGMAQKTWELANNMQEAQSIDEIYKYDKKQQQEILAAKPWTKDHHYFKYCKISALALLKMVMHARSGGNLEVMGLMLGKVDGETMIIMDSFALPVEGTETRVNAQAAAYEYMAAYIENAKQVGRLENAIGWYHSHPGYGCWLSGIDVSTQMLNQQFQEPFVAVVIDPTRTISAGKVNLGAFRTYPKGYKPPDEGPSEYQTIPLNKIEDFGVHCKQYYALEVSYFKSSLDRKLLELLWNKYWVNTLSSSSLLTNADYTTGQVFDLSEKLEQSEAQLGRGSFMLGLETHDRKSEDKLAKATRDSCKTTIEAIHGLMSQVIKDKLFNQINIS
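assay system = purified human Csn5 enzyme expressed in HEK293T cells | amount = 0.24 nM enzyme | buffer or medium = Tris/NaCl/DTT buffer, pH 7.5 | reagent = 10 nM SCFSkp2-Nedd8OG | compound = one concentration, 12.5 µM, 0.25% DMSO | times = 90 min reaction at room temperature | signal = FP | read-out basis = % inhibition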
IDE act = boosts human insulin-degrading enzyme activity in HEK cells. 0.073% of 340,000 active. P14735. AID 493087. FAbeta-B cleavage, fluorescence polarization; 0% vehicle, 100% cell-free pure enzyme wells. activation, % at 5.96 µM;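 active means activation above the mean of all tested compounds plus 3 SD, set per screening campaign, cut at about 17% in these data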
HNF4A DNA FP = change in binding of human HNF4 alpha to DNA; P41235; HNF4a-FITC DNA binding, fluorescence polarization, 1 h; activity change, % at 10 µM; AID 1224865; 0.3% of 360,000 active; in the data active means activity change above about 30%, passing the limit was not always enough
TPT1 inh confirm = TPT1 (C. albicans) inhibition, confirmation; 74% of 2,400 active; inhibition, % at 5 µM; AID 2149; shares compounds with TPT1 inh; recombinant caTPT1, fluorescence polarization, RNase T1 coupled;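 active means inhibition above the primary screen limit, the mean inhibition of all tested compounds plus 3 SD, cut at about 25% in these data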
RNase T1 inh = RNase T1 inhibition in TPT1 counter-screen | 83% of 2,400 active | shares compounds with TPT1 inh | inhibition, % at 5 µM | RNase T1 cleavage, fluorescence polarization, 1536-well;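 active means inhibition above the solvent-only control well mean plus 3 SD, limit set per screening run, cut at about 23% in these data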;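 further: plate controls were DMSO wells with enzyme for no effect and wells without RNase T1 for full effect; inhibitors block cleavage so intact labeled substrate keeps polarization high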
Target sequence (P00651 whole entry, looked up): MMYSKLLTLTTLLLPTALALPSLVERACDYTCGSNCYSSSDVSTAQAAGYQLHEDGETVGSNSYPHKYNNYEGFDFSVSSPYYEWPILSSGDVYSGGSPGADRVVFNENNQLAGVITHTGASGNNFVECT
The depositor's hits bear a star.

`CN1CCc2c(sc3c2C(=O)NC(c2cccc(OC(=O)c4cccs4)c2)N3)C1` (stereo not drawn) gave TPT1 inh 98.6*, IDE cell inh 11.1, CSN inh 36.1*, IDE act -9.4, HNF4A DNA FP 33.8*, TPT1 inh confirm 110.0* and RNase T1 inh 110.2*.
`CC(C)NC(=O)Nc1nnc([C@@H]2C[C@H](O)[C@@H](CO)O2)s1` gave CSN inh -5.4 and HNF4A DNA FP 2.0.
`COCCCNC(=O)N1c2ccccc2Sc2ccccc21` gave TPT1 inh 24.9*, IDE cell inh 7.8, CSN inh 1.0, IDE act 2.1, HNF4A DNA FP -0.6, TPT1 inh confirm 9.8 and RNase T1 inh 16.3.
Cc1cccc2sc(N(CCCN(C)C)C(=O)c3nc4ccccc4s3)nc12 was read as TPT1 inh -3.8, IDE cell inh 2.6, CSN inh 7.9, IDE act 5.4 and HNF4A DNA FP 12.9.
For O=C(CC1Nc2ccccc2NC1=O)c1ccccc1 (stereo not drawn) the results were TPT1 inh 73.0*, IDE cell inh 10.1, TPT1 inh confirm 62.3* and RNase T1 inh 73.1*.
For CN(C)c1ccc(/C=C/c2nc3ccccc3c(=O)n2CCO)cc1 the results were TPT1 inh 79.9*, IDE cell inh 5.5, CSN inh 93.9, IDE act -8.0, HNF4A DNA FP 113.3, TPT1 inh confirm 84.5* and RNase T1 inh 95.5*.
For O=C(CCN1C(=O)/C(=C/c2cccs2)SC1=S)Nc1ccccc1O the results were TPT1 inh 24.2*, IDE cell inh 0.2, CSN inh 12.8, IDE act 1.6, HNF4A DNA FP 17.6, TPT1 inh confirm 25.3* and RNase T1 inh 35.9*.
`O=c1c2ccccc2nc(/C=C/c2ccccc2)n1CCCO` gave TPT1 inh -2.2, IDE cell inh 10.4, CSN inh -0.9, IDE act 0.8 and HNF4A DNA FP -1.1.
`O=C(NCc1ccccc1Cl)C(=O)NCC1OCCN1S(=O)(=O)c1ccc(F)cc1` (stereo not drawn) gave TPT1 inh 2.4, IDE cell inh -0.5, CSN inh 0.9, IDE act 2.8 and HNF4A DNA FP 4.4.
Screening CC1=CC(C)(C)Nc2ccc(OC(=O)CN3C(=O)c4cccc5cccc(c45)C3=O)cc21 returned TPT1 inh -3.5, IDE cell inh 6.5, CSN inh 6.2, IDE act -3.1 and HNF4A DNA FP 7.3.
For CCc1nnc(NS(=O)(=O)c2ccc(N/C=C(\C=O)c3nc4cc(Cl)ccc4o3)cc2)s1 the results were TPT1 inh 80.5*, IDE cell inh -2.8, CSN inh 7.7, IDE act 3.5, HNF4A DNA FP 3.4, TPT1 inh confirm 10.9 and RNase T1 inh 17.2.
Cc1ccc2c(c1)N(Cc1ccc([N+](=O)[O-])cc1)C=NS2(=O)=O was read as TPT1 inh -0.8, IDE cell inh 0.5, CSN inh -1.6, IDE act 2.8 and HNF4A DNA FP 0.7.
CN1CCc2c(sc3c2C(=O)NC(c2ccc(-c4ccc(Cl)cc4)o2)N3)C1 (stereo not drawn) was read as TPT1 inh 90.6*, IDE cell inh 0.1, CSN inh 12.4, HNF4A DNA FP 31.1, TPT1 inh confirm 86.0* and RNase T1 inh 95.9*.
CC(=NNc1ccc([N+](=O)[O-])cn1)c1ccc(N)cc1 was read as CSN inh 5.5, IDE act -1.9 and HNF4A DNA FP 0.2.
For CN1CCc2c(sc3c2C(=O)NC(c2cn(Cc4ccccc4)c4ccccc24)N3)C1 (stereo not drawn) the results were TPT1 inh 66.8*, IDE cell inh 4.4, CSN inh 25.7, IDE act 0.8, HNF4A DNA FP 52.4*, TPT1 inh confirm 74.8* and RNase T1 inh 84.8*.
`CCC1CCCCN1S(=O)(=O)c1ccc([N+](=O)[O-])cc1` (stereo not drawn) gave TPT1 inh 0.6, IDE cell inh -0.4, CSN inh -0.6, IDE act 5.6 and HNF4A DNA FP -2.2.
For C(=NN=Cc1c[nH]c2ccccc12)c1c[nH]c2ccccc12 the results were CSN inh -1.8 and HNF4A DNA FP -2.9.
For CN(C)c1ccc(/C=C/c2nc3ccccc3c(=O)[nH]2)cc1 the results were TPT1 inh 64.3*, IDE cell inh 12.8, CSN inh 5.3, IDE act -11.6, HNF4A DNA FP 67.4*, TPT1 inh confirm 73.8* and RNase T1 inh 82.6*.
`CCN1C(=S)SC(=O)C1=C1C=C(C)N(CCO)C(C)=C1` gave TPT1 inh 37.8*, IDE cell inh 12.7, CSN inh -5.0, IDE act -9.8, HNF4A DNA FP 0.1, TPT1 inh confirm 52.6* and RNase T1 inh 62.3*.
Screening O=C(NCc1ccccc1)C(c1ccccc1)n1c(-c2ccccn2)nc2ccccc21 (stereo not drawn) returned CSN inh -4.0 and HNF4A DNA FP 6.8.
For Cc1cccc(NC(=O)CSc2nnc(CN3CCOCC3)n2C)c1C the results were TPT1 inh 0.2, IDE cell inh 5.6, CSN inh -0.2, IDE act -5.7 and HNF4A DNA FP 0.9.
For CC(C)NC(=O)C1(C)CSCC(=O)N1CCCN1CCOCC1 (stereo not drawn) the results were CSN inh 1.9 and HNF4A DNA FP 2.4.
Screening CCOC(=O)C(C)Sc1nc(-c2ccco2)cc(C(F)(F)F)c1C#N (stereo not drawn) returned TPT1 inh 25.9*, IDE cell inh 1.8, CSN inh 3.4, IDE act -2.2, HNF4A DNA FP 9.5, TPT1 inh confirm 14.3 and RNase T1 inh 19.9.
For Cc1c(C(=O)N2CCN(S(=O)(=O)c3ccccc3)CC2)oc2ccc(Br)cc12 the results were IDE cell inh 4.3, CSN inh 1.9, IDE act 3.9 and HNF4A DNA FP -3.3.
Screening O=C(C[C@@H]1C=C[C@H](NC(=O)Cc2ccccn2)[C@@H](CO)O1)NCCc1ccccc1 returned CSN inh -4.4 and HNF4A DNA FP -0.1.
N=C1/C(=C\c2ccc(SCc3ccccc3)o2)C(=O)N=C2SC(CC(=O)N3CCOCC3)=NN12 was read as TPT1 inh 26.6*, IDE cell inh 6.2, CSN inh 13.2, IDE act -5.3, HNF4A DNA FP 11.8, TPT1 inh confirm 27.6* and RNase T1 inh 39.4*.
`CCOC(=O)CCSc1nc(C(C)(C)C)cc(C(F)(F)F)c1C#N` gave TPT1 inh 1.2, IDE cell inh -1.6, CSN inh 1.0, IDE act 2.9 and HNF4A DNA FP -13.2.
